The source made the active and inactive calls.
Tests used:
[1] = test system: A-375; assay: Antiproliferative activity against human A375 cells assessed as inhibition of cell proliferation after 48 hrs by MTT assay; format: functional, cell-based; details: A-375, 48 h
Summary of the method: (§1)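 Cells grown at 37 °C in humidified 5% CO2. K562, C26 and HCT lines in RPMI-1640; other lines in DMEM; both media with 10% FBS, penicillin and streptomycin. 1000 cells/well seeded, incubated overnight, then compound at various doses for 48 h. MTT added for 4 h, formazan dissolved in DMSO, absorbance read at 590 nm. IC50 from dose–response curves, mean ± SEM of at least three independent experiments.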

[2] = test system: HepG2; assay: Antiproliferative activity against human HepG2 cells assessed as inhibition of cell proliferation after 48 hrs by MTT assay; format: functional, cell-based; summary of the method: as §1
[3] = test system: K562; assay: Antiproliferative activity against human K562 cells assessed as inhibition of cell proliferation after 48 hrs by MTT assay; format: functional, cell-based; details: K562, 48 h; summary of the method: as §1
[4] = Solubility in PBS solution by nephelometry; format: physicochemical
Summary of the method: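 Maximum soluble concentration in PBS, determined by nephelometry.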

[5] = Antiproliferative activity against human HCT116 cells assessed as inhibition of cell proliferation after 48 hrs by MTT assay; format: functional, cell-based; details: HCT-116, 48 h
[6] = Antiproliferative activity against human DLD1 cells assessed as inhibition of cell proliferation after 48 hrs by MTT assay; format: functional, cell-based; details: DLD-1, 48 h; summary of the method: as §1
[7] = Antiproliferative activity against mouse C26 cells assessed as inhibition of cell proliferation after 48 hrs by MTT assay; format: functional, cell-based; details: C26, 48 h; summary of the method: as §1
[8] = test system: AGS; assay: Antiproliferative activity against human AGS cells assessed as inhibition of cell proliferation after 48 hrs by MTT assay; format: functional, cell-based; summary of the method: as §1
[9] = test system: U-251; assay: Antiproliferative activity against human U251 cells assessed as inhibition of cell proliferation after 48 hrs by MTT assay; format: functional, cell-based; details: U-251, 48 h; summary of the method: as §1
[10] = Antiproliferative activity against human A2780S cells assessed as inhibition of cell proliferation after 48 hrs by MTT assay; format: functional, cell-based; details: A2780, 48 h
Summary of the method: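 Cells grown in DMEM with 10% FBS, penicillin/streptomycin at 37 °C, 5% CO2. 1000 cells/well seeded, incubated overnight, then exposed to various doses for 48 h. MTT added for 4 h, formazan dissolved in DMSO, absorbance read at 590 nm. IC50 = concentration inhibiting proliferation by 50%, mean ± SEM of dose–response curves from at least three independent experiments.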

[11] = test system: NCI-H358; assay: Antiproliferative activity against human NCI-H358 cells assessed as inhibition of cell proliferation after 48 hrs by MTT assay; format: functional, cell-based; details: NCI-H358, 48 h; summary of the method: as §1
[12] = Antiproliferative activity against human ES2 cells assessed as inhibition of cell proliferation after 48 hrs by MTT assay; format: functional, cell-based; details: ES-2, 48 h
[13] = test system: MCF7; assay: Antiproliferative activity against human MCF7 cells assessed as inhibition of cell proliferation after 48 hrs by MTT assay; format: functional, cell-based; details: MCF7, 48 h; summary of the method: as §1
[14] = Antiproliferative activity against human HCT15 cells assessed as inhibition of cell proliferation after 48 hrs by MTT assay; format: functional, cell-based; details: HCT-15, 48 h; summary of the method: as §1
[15] = test system: HUVEC; assay: Antivascular activity in HUVECs assessed as inhibition of cell migration incubated for 20 hrs by phase contrast microscopy based wound healing migration assay; format: functional; details: Homo sapiens
Summary of the method: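 HUVECs grown to confluence in DMEM, then serum-starved for 16 h. Monolayer scratched with a pipet tip and washed with PBS. Serum-free DMEM with vehicle or 50, 100 or 500 nM compound added. Imaged after 20–24 h; migrated cells counted manually and expressed relative to vehicle wells; t-test.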

[16] = test system: HUVEC; assay: Antivascular activity in HUVECs assessed as disruption of capillary-like tubes at 50 to 500 nM incubated for 6 hrs by matrigel based tube formation assay; format: functional, cell-based; details: Homo sapiens
Summary of the method: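 HUVECs (2−4 × 10^4) in DMEM seeded on Matrigel polymerized at 37 °C for 30 min. Treated with 50, 100 or 500 nM compound or vehicle at 37 °C. Capillary networks photographed after 6 h and quantified; significance by t-test.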

[17] = molecular target: T1, Tubulin (Homo sapiens) (UniProt P68371+Q9H4B7+P0DPH7+P68366+Q13509+Q71U36+P04350+Q3ZCM7+P07437+P68363+Q9BQE3+Q6PEY2+Q13885+Q9BVA1+Q9BUF5); assay: Inhibition of tubulin polymerization in human HepG2 cells assessed as multiple tubulin bundles at 1 uM after 24 hrs by immunofluorescence assay; format: cell-based
Summary of the method: (§2)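 HepG2 cells seeded overnight, then given 1 μM compound or DMSO for 24 h; methanol-fixed, blocked 45 min in 5% BSA/PBS, α-tubulin primary antibody overnight at 4 °C, fluorescent secondary 1 h, DAPI nuclear counterstain; microtubules and spindles imaged by fluorescence microscopy.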

[18] = molecular target: T1, Tubulin (Homo sapiens); assay: Inhibition of tubulin (unknown origin) polymerization pre-incubated for 5 mins by spectrophotometry; format: protein-complex assay
[19] = molecular target: T1, Tubulin (Homo sapiens); assay: Inhibition of tubulin polymerization in human HepG2 cells assessed as spindle formation alterations at 1 uM after 24 hrs by immunofluorescence assay; format: cell-based; summary of the method: as §2
[20] = molecular target: T1, Tubulin (Homo sapiens); assay: Inhibition of tubulin polymerization in human HepG2 cells assessed as abnormal mitotic spindles at 1 uM after 24 hrs by immunofluorescence assay; format: cell-based; summary of the method: as §2
[21] = molecular target: T1, Tubulin (Homo sapiens); assay: Inhibition of tubulin polymerization in human HepG2 cells assessed as microtubule polymerization alterations at 1 uM after 24 hrs by immunofluorescence assay; format: cell-based; summary of the method: as §2
[22] = Toxicity in iv dosed BALB/c mouse; format: organism-based; details: in vivo
Summary of the method: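 Maximum tolerated dose in BALB/c mice (SPF, 18−22 g, 6−8 weeks, half female and half male). Graded doses given intravenously, n = 4 per dose. Survival and adverse effects recorded every other day after dosing. MTD defined as the largest dose given before one death occurs.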

Row | SMILES | IC50 [1] [nM] | IC50 ([2]; Homo sapiens, HepG2, 48 h) [nM] | IC50 [3] [nM] | other results
1 | CCC(=O)Nc1cc(/C=C/C(=O)c2ccc(OC)c3c2OC(C)(C)C=C3)ccc1OC | 920 | 910 | 800 | –
2 | COc1ccc(/C=C/C(=O)c2ccc(OC)c3c2OC(C)(C)C=C3)cc1NS(=O)(=O)C1CC1 | 1870 | 1960 | 1580 | –
3 | CCN(CC)c1cc(/C=C/C(=O)c2ccc(OC)c3c2OC(C)(C)C=C3)ccc1OC | > 2000 | > 2000 | > 2000 | –
4 | COc1ccc(/C=C/C(=O)c2ccc(OC)c3c2OC(C)(C)C=C3)cc1NC(=O)CN | 700 | 280 | 890 | –
5 | COc1ccc(/C=C/C(=O)c2ccc(OC)c3c2OC(C)(C)C=C3)cc1NC(C)=O | 430 | 570 | 700 | –
6 | COc1ccc(/C=C/C(=O)c2ccc(OC)c3c2OC(C)(C)C=C3)cc1NC(=O)Cc1cccc(C(F)(F)F)c1 | > 2000 | > 2000 | > 2000 | –
7 | COc1ccc(/C=C/C(=O)c2ccc(OC)c3c2OC(C)(C)C=C3)cc1NCc1ccccc1 | 790 | 970 | 1860 | –
8 | COc1ccc(/C=C/C(=O)c2ccc(OC)c3c2OC(C)(C)C=C3)cc1NC(N)=O | 1990 | 1640 | 1540 | –
9 | COc1ccc(/C=C/C(=O)c2ccc(OC)c3c2OC(C)(C)C=C3)cc1NS(C)(=O)=O | 1800 | 2000 | 1770 | –
10 | COc1ccc(/C=C/C(=O)c2ccc(OC)c3c2OC(C)(C)C=C3)cc1N.O=C(O)/C=C\C(=O)O | – | – | – | solubility kinetic [4]: 47 µg/mL; IC50 ([2]; hepg2): 12 nM
11 | COc1ccc(/C=C/C(=O)c2ccc(OC)c3c2OC(C)(C)C=C3)cc1NC(=O)C(C)C | 530 | 830 | 570 | –
12 | COc1cc2c(c(OC)c1OC)-c1ccc(OC)c(=O)cc1[C@@H](NC(C)=O)CC2 [COLCHICINE] | 12 | 42 | 16 | IC50 [5]: 15 nM; IC50 [6]: 11 nM; IC50 [7]: 344 nM; IC50 [8]: 9 nM; IC50 [9]: 20 nM; IC50 [10]: 4 nM; IC50 [11]: 4 nM; IC50 [12]: 18 nM; IC50 [13]: 58 nM; IC50 [14]: 16 nM
13 | COc1ccc(/C=C/C(=O)c2ccc(OC)c3c2OC(C)(C)C=C3)cc1N | – | – | – | inhibition [15]: Dose-dependent effect; inhibition [16]: Dose-dependent effect; inhibition [17]: Active; inhibition [18]: Dose-dependent effect; inhibition [19]: Active; inhibition [20]: Active; inhibition [21]: Active
14 | COc1ccc(/C=C/C(=O)c2ccc(OC)c3c2OC(C)(C)C=C3)cc1N.O=C(O)C(O)C(O)C(=O)O | – | 11 | – | solubility kinetic [4]: 52 µg/mL
15 | COc1ccc(/C=C/C(=O)c2ccc(OC)c3c2OC(C)(C)C=C3)cc1NCCN1CCOCC1 | > 2000 | > 2000 | > 2000 | –
16 | C#CCNc1cc(/C=C/C(=O)c2ccc(OC)c3c2OC(C)(C)C=C3)ccc1OC | 1600 | 1640 | 1580 | –
17 | COc1ccc(/C=C/C(=O)c2ccc(OC)c3c2OC(C)(C)C=C3)cc1NS(=O)(=O)c1ccc(C)cc1 | > 2000 | > 2000 | > 2000 | –
18 | CNc1cc(/C=C/C(=O)c2ccc(OC)c3c2OC(C)(C)C=C3)ccc1OC | > 2000 | > 2000 | > 2000 | –
19 | COc1ccc(/C=C/C(=O)c2ccc(OC)c3c2OC(C)(C)C=C3)cc1N(Cc1ccccc1)Cc1ccccc1 | > 2000 | > 2000 | 114 | –
20 | CCCCC(=O)Nc1cc(/C=C/C(=O)c2ccc(OC)c3c2OC(C)(C)C=C3)ccc1OC | 1590 | 1300 | 1160 | –
21 | COc1ccc(/C=C/C(=O)c2ccc(OC)c3c2OC(C)(C)C=C3)cc1N.CS(=O)(=O)O | – | – | – | solubility kinetic [4]: 50 µg/mL; IC50 ([2]; hepg2): 10 nM
22 | COc1ccc(/C=C/C(=O)c2ccc(OC)c3c2OC(C)(C)C=C3)cc1N.O=S(=O)(O)O | – | – | – | solubility kinetic [4]: 58 µg/mL; MTD [22]: 200 mg/kg
23 | C=CC(=O)Nc1cc(/C=C/C(=O)c2ccc(OC)c3c2OC(C)(C)C=C3)ccc1OC | 1120 | 840 | 1120 | –
24 | COc1ccc(/C=C/C(=O)c2ccc(OC)c3c2OC(C)(C)C=C3)cc1NS(=O)(=O)Cc1ccccc1 | 2000 | > 2000 | > 2000 | –
25 | COc1ccc(/C=C/C(=O)c2ccc(OC)c3c2OC(C)(C)C=C3)cc1N(CC=C(C)C)CC=C(C)C | > 2000 | > 2000 | 1500 | –
26 | COc1ccc(/C=C/C(=O)c2ccc(OC)c3c2OC(C)(C)C=C3)cc1NC(=O)[C@@H](C)N | 360 | 110 | 220 | –
